Assay type in all cases: functional
Assay [1] deals with A549. Briefly: Antiproliferative activity against human A549 cells by sulforhodamine B assay. Summed up:
(§1)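 Cells in RPMI 1640 (25 mM HEPES, 2 mM L-glutamine, 10% heat-inactivated FBS, antibiotics) at 37 °C, 5% CO2. Seeded at 3–5 × 10³/well with graded concentrations, paclitaxel as assay control, for 72 h. TCA-fixed, stained with 0.04% SRB, dye dissolved in 10 mM Tris, A515 read. GI50 is the concentration halving absorbance versus untreated cells; three or more experiments.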
Background: The SRB assay estimates cell density from bound dye.

The subject of assay [2] is DU-145. The assay can be described thus: Antiproliferative activity against human DU145 cells by sulforhodamine B assay. Put shortly:
as §1

Assay [3] relates to KB. Briefly: Antiproliferative activity against human KB cells by sulforhodamine B assay. Put shortly: as §1
Assay [4] is described as follows: Antiproliferative activity against multidrug-resistant P-gp expressing human KBVIN cells by sulforhodamine B assay. Summed up:
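Vincristine-resistant KB subline kept in 100 nM vincristine, then grown 7–10 days without it before testing. RPMI 1640 with 10% FBS, 37 °C, 5% CO2. 3–5 × 10³ cells/well exposed 72 h to a concentration series, paclitaxel as assay control. SRB staining after TCA fixation, A515 read. GI50 is the 50% absorbance reduction versus untreated cells; three or more experiments.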

The nature of assay [5]: Selectivity ratio of GI50 for human KB cells to GI50 for multidrug-resistant P-gp expressing human KBVIN cells. Summed up: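 Ratio of GI50 in parental KB to GI50 in P-gp-overexpressing KB-VIN. […] KB-VIN cells were grown 7–10 days without vincristine before the assay.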

The values below come from ChEMBL document CHEMBL3400028, “Evaluation of Aconitum diterpenoid alkaloids as antiproliferative agents” (2015).

Usually GI50 stands for the concentration at which growth is held to half of that of the control. As to `C=C1[C@H]2C[C@@H]3C4N5C[C@]6(C)CCC[C@@]47[C@@H]6[C@@H]5C[C@]3([C@@H]1OC(=O)c1ccccc1)[C@H]7[C@H]2OC(=O)c1ccccc1`, the concentration for 50% growth inhibition (GI50) stood at 8.4 µM in assay [1], 9.3 µM in assay [2], 6 µM in assay [3] and 7.5 µM in assay [4]. In addition, the RatioGI50 in assay [5] is given as 0.8.
For `C=C1[C@H]2C[C@@H]3C4N5C[C@]6(C)CCC[C@@]47[C@@H]6[C@@]5(OC(=O)c4ccc(OC)cc4)C[C@]3([C@@H]1OC(=O)c1ccc(OC)cc1)[C@H]7[C@H]2O`, the concentration for 50% growth inhibition (GI50) in assay [1], in assay [2], in assay [3] and in assay [4] was greater than 20 µM throughout. For the same compound, the RatioGI50 in assay [5] is greater than 20.
Take `C=C1[C@H]2C[C@@H]3C4N5C[C@]6(C)CCC[C@@]47[C@@H]6[C@@H]5C[C@]3([C@@H]1OC(C)=O)[C@H]7[C@H]2O`: the GI50 in assay [1], in assay [2], in assay [3] and in assay [4] was greater than 20 µM in each case. The RatioGI50 in assay [5] is recorded as greater than 20.
In the case of `C=C1[C@H]2C[C@@H]3C4N5C[C@]6(C)CCC[C@@]47[C@@H]6[C@@]5(OC(=O)c4ccc(OC)cc4)C[C@]3([C@@H]1O)[C@H]7[C@H]2OC(=O)c1ccc(OC)cc1`, the GI50 in assay [1], in assay [2], in assay [3] and in assay [4] was greater than 20 µM throughout. Moreover, the RatioGI50 in assay [5] is reported as greater than 20.
For `CCN1C[C@]2(COC)CC[C@H](OC)[C@]34C1[C@@](O)([C@@H](OC)[C@H]23)[C@@]1(O)C[C@H](OC)[C@H]2C[C@@H]4[C@@H]1[C@H]2OC(C)=O`, the GI50 in assay [1], in assay [2], in assay [3] and in assay [4] was greater than 20 µM in each case. Also, the RatioGI50 in assay [5] is greater than 20.
Turning to `C=C1[C@H]2C[C@@H]3C4N5C[C@]6(C)CCC[C@@]47[C@@H]6[C@@]5(O)C[C@]3([C@@H]1OC(=O)c1ccccc1)[C@H]7[C@H]2OC(=O)c1ccccc1`, the concentration for 50% growth inhibition (GI50) in assay [1] was 8.8 µM; in assay [2], 7.6 µM; in assay [3], 5.2 µM; in assay [4] it was 6.3 µM. The RatioGI50 in assay [5] is 0.82.
The matching figures for `C=C1[C@H]2C[C@@H]3C4N5C[C@]6(C)CCC[C@@]47[C@@H]6[C@@H]5C[C@]3([C@@H]1OC(=O)c1ccc(F)cc1)[C@H]7[C@H]2OC(=O)c1ccc(F)cc1`: 8.1 µM, 6.8 µM, 5.2 µM, 7.1 µM and 0.73.
The matching figures for `CCN1C[C@]2(COC)[C@H](O)C[C@H](O)[C@]34C1[C@@](O)([C@@H](OC)[C@H]23)[C@@]1(O)C[C@H](OC)[C@H]2C[C@@H]4[C@@H]1[C@H]2O`: greater than 20 µM, greater than 20 µM, greater than 20 µM, greater than 20 µM and greater than 20.
For `CC1[C@H]2C[C@@H]3C4N5C[C@]6(C)CCC[C@@]47[C@@H]6[C@@]5(O)C[C@]3([C@@H]1O)[C@H]7[C@H]2O` (stereo not given in full) the same measures were greater than 20 µM, greater than 20 µM, greater than 20 µM, greater than 20 µM and greater than 20.
As for `CC(=O)O[C@H]1C(=O)[C@@]2(C)[C@H]([C@H](OC(=O)c3ccccc3)[C@]3(O)C[C@H](OC(=O)[C@H](O)[C@@H](NC(=O)c4ccccc4)c4ccccc4)C(C)=C1C3(C)C)[C@]1(OC(C)=O)CO[C@@H]1C[C@@H]2O` [PACLITAXEL], the GI50 in assay [1] turned out to be 0.0071 µM; in assay [2] it was 0.0057 µM; in assay [3], 0.0064 µM; in assay [4], 0.95 µM. The RatioGI50 in assay [5] was 0.0067.
For `C=C1[C@H]2C[C@@H]3C4N5C[C@]6(C)CCC[C@@]47[C@@H]6[C@@H]5C[C@]3([C@@H]1OC(=O)c1ccc(OC)cc1)[C@H]7[C@H]2OC(=O)c1ccc(OC)cc1` the same measures were 6.7 µM, 7.1 µM, 5.3 µM, 5.2 µM and 1.
The matching figures for `C=C1[C@H]2C[C@@H]3C4N5C[C@]6(C)CCC[C@@]47[C@@H]6[C@@]5(O)C[C@]3([C@@H]1O)[C@H]7[C@H]2OC(=O)c1cccc(C(F)(F)F)c1`: 6.8 µM, 7.7 µM, 8.9 µM, 6.2 µM and 1.5.
In the case of `C=C1[C@@H](O)[C@]23C[C@@H]1[C@@H](OC(=O)c1ccc(OC)c(OC)c1)C[C@H]2[C@@]12C4C3C[C@@H]1[C@@](C)(CC[C@H]2O)CN4CC`, the 50% growth inhibitory concentration (GI50) in assay [1], in assay [2], in assay [3] and in assay [4] was greater than 20 µM in each case. The RatioGI50 in assay [5] is given as greater than 20.
For `C=C1[C@H]2C[C@@H]3C4N5C[C@]6(C)CCC[C@@]47[C@@H]6[C@@]5(O)C[C@]3([C@@H]1OC(=O)c1cccnc1)[C@H]7[C@H]2OC(=O)c1cccnc1`, the GI50 in assay [1], in assay [2], in assay [3] and in assay [4] was greater than 20 µM throughout. The RatioGI50 in assay [5] is greater than 20.
For `C=C1[C@H]2C[C@H]3C4N5C[C@]6(C)CCC[C@]47[C@H]([C@H]2O)C3(C[C@]5(OC(=O)/C=C/c2ccccc2)[C@H]67)[C@@H]1O`, the GI50 in assay [1], in assay [2], in assay [3] and in assay [4] was greater than 20 µM throughout. In addition, the RatioGI50 in assay [5] is greater than 20.
`C=C1[C@H]2C[C@@H]3C4N5C[C@]6(C)CCC[C@@]47[C@@H]6[C@@]5(O)C[C@]3([C@@H]1OC(=O)c1ccc([N+](=O)[O-])cc1)[C@H]7[C@H]2O`: the GI50 in assay [1], in assay [2], in assay [3] and in assay [4] was greater than 20 µM in each case. Moreover, the RatioGI50 in assay [5] is recorded as greater than 20.
Turning to `C=C1[C@H]2C[C@@H]3C4N5C[C@]6(C)CCC[C@@]47[C@@H]6[C@@]5(O)C[C@]3([C@@H]1O)[C@H]7[C@H]2OC(=O)c1ccc([N+](=O)[O-])cc1`, the GI50 in assay [1] was determined as 5.8 µM; in assay [2], 7.2 µM; in assay [3] it was 6.4 µM; in assay [4], 6.4 µM. The RatioGI50 in assay [5] is on record as 1.
For `CCN1C[C@]2(C)CC[C@H](OC)[C@@]34[C@@H]5C[C@H]6[C@H](O)[C@@H]5[C@@]5(C[C@@H]6OC)OCO[C@@]5(C(=O)[C@H]23)[C@@H]14` [YUNNADELPHININE], the 50% growth inhibitory concentration (GI50) in assay [1], in assay [2], in assay [3] and in assay [4] was greater than 20 µM throughout. Besides, in assay [5], the RatioGI50 is recorded as greater than 20.
As to `C=C1[C@H]2C[C@@H]3C4N5C[C@]6(C)CCC[C@@]47[C@@H]6[C@@H]5C[C@]3([C@@H]1O)[C@H]7[C@H]2OC(=O)c1ccc([N+](=O)[O-])cc1`, the GI50 in assay [1], in assay [2], in assay [3] and in assay [4] was 10 µM in each case. Moreover, in assay [5], the RatioGI50 is reported as 10.
Regarding `C=C1[C@H]2C[C@H]3C4N5C[C@]6(C)CCC[C@]47[C@H]([C@H]2OC(=O)c2ccc(OC)c(OC)c2)C3(C[C@]5(O)[C@H]67)[C@@H]1O`, the GI50 in assay [1], in assay [2], in assay [3] and in assay [4] was 10 µM in each case. In addition, the RatioGI50 in assay [5] came to 10.
As to `CCN1C[C@]2(COC)[C@H](O)C[C@H](O)[C@]34C1[C@@](O)([C@@H](O)[C@H]23)[C@@]1(O)C[C@H](OC)[C@H]2C[C@@H]4[C@@H]1[C@H]2O`, the 50% growth inhibitory concentration (GI50) in assay [1], in assay [2], in assay [3] and in assay [4] was greater than 20 µM throughout. For the same compound, the RatioGI50 in assay [5] is given as greater than 20.
As to `C=C1[C@H]2C[C@@]3([C@@H]1OC(C)=O)[C@@H](C[C@@H]2O)[C@@]12C4[C@@H]3C[C@@H]1[C@@](C)(CC[C@@H]2O)CN4CC`, the concentration for 50% growth inhibition (GI50) in assay [1], in assay [2], in assay [3] and in assay [4] was greater than 20 µM in each case. Besides, in assay [5], the RatioGI50 was greater than 20.
Take `C=C1[C@H]2C[C@@H]3C4N5C[C@]6(C)CCC[C@@]47[C@@H]6[C@@H]5C[C@]3([C@@H]1O)[C@H]7[C@H]2OC(=O)c1ccc(F)cc1`: the GI50 in assay [1], in assay [2], in assay [3] and in assay [4] was greater than 20 µM each time. Also, the RatioGI50 in assay [5] is reported as greater than 20.
`CCN1C[C@]2(COC)[C@H](O)C[C@H](OC)[C@@]34[C@@H]5C[C@@]6(O)[C@H](OC(=O)c7ccccc7)[C@@H]5[C@@](OC(C)=O)([C@@H]([C@H](OC)[C@H]23)[C@@H]14)[C@@H](O)[C@@H]6OC` [ACONITINE]: the GI50 in assay [1], in assay [2], in assay [3] and in assay [4] was greater than 20 µM each time. Besides, the RatioGI50 in assay [5] is greater than 20.
